System: MS2 coat protein
Test: apparent Kd, MS2 coat protein; higher = weaker binding; RNA-MaP array; FMN 200 µM where present
Summary of the method: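 Apparent Kd: the median of filtered binding-curve fits from single clusters. Designs were transcribed on Illumina sequencing-chip clusters by stalled E. coli RNA polymerase and titrated with SNAP-549-labelled MS2 coat protein from 0.7 or 1.5 nM, doubling to 3 µM, in 100 mM Tris-HCl pH 7.5, 80 mM KCl, 4 mM MgCl2, BSA, DTT, yeast tRNA and Tween-20. Each series ran without and then with constant ligand, and green signal was normalised to red-channel RNA signal and control-cluster median Fmax.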

[1] = designed as: OFF switch for flavin mononucleotide, no ligand
[2] = ligand present: flavin mononucleotide, designed as: OFF switch for flavin mononucleotide
[3] = designed as: ON switch for flavin mononucleotide, no ligand
[4] = ligand present: flavin mononucleotide, designed as: ON switch for flavin mononucleotide

| Sequence | apparent Kd [1] | apparent Kd [2] | apparent Kd [3] | apparent Kd [4] |
| --- | --- | --- | --- | --- |
| UCAUGAUAUGUAGGAUAUCACAAUAAUUGAUUAAUAUAUGAAUAUAGAAUUUGAGAAGGACAUUUACAUGAGGAUCACCCAUGU | 0.0148 µM | 0.0123 µM |  |  |
| UCAUGCAUAGCGAUAUGAUCGAGAGAUCAUGUCGCUAAAUUUAGAAGGACAUGAGGAUCACCCAUGUAGGAUAUGGGAGCAUGU |  |  | 0.535 µM | 0.0632 µM |
| UCCAAAUCGUAGAAGGGUGACAUGAGGAUCACCCAUGUGCAGCGGCCGUGAACGGCCACGCUGCCACAGGAUAUACGAUGGAGU |  |  | 0.0484 µM | 0.0741 µM |
| UCCACUGCUGAGAAGGGAUACGUCUGGGUCGCAUCAGGAUAUCGAUACAGUGCAGCAUGAGGACAUGAGGAUCACCCAUGUGUG |  |  | 0.102 µM | 0.0496 µM |
| UCCACUGCUGAGAAGGGAUACGUGUGGUUCGAAUCAGGAUAUCGAUACAGUGCAGCAUGAGGACAUGAGGAUCACCCAUGUAUU |  |  | 0.0191 µM | 0.0142 µM |
| UCCGUGGCAUCUCGCGCAUGUCCACAUGAGGAUCACCCAUGUCAGGAUAUACGGAAUGUCGUUCCGUAGAAGGGACAAGGGCUG | 0.178 µM | 0.0697 µM |  |  |
| UCCUACAUGGGAGGAUAUGGGAUGAUAACAUGAGGAUCACCCAUGUUAAAGAUGCCGAGAGGCAACUAGAAGGCCCAUGUAGGU |  |  | 0.434 µM | 0.0703 µM |
| UCCUCGUAGUAGAAGGGCGGCCGAAAUCUGCACGCAGGAUAUACAUGAGGAUCACCCAUGUACUGAGCUGAAGAGCACUUGGAA | 0.0115 µM | 0.0295 µM |  |  |
| UCCUGAUCGAGAGGUAGGAGUGGUAGAAGGCGACCGGUGCCAGAUGACAUGAGGAUCACCCAUGUCGAGGAUAUACCACAGAAU | 0.00703 µM | 0.0123 µM |  |  |
| UCCUUGUCCUGAGGAUAUCCGCGGUUCCCAAAAGGAGAAGGCAGGACAUGAGGAUCACCCAUGUACCGAGAAAACGUGCAGAGU | 0.0127 µM | 0.105 µM |  |  |
| UCGAACGGAAACAAAGUAAAUAGACAUGAGGAUCACCCAUGUAAGGAUAUGCCUACUAAAAGUAGGCAGAAGGUACGCGUUCGA | 0.0165 µM | 0.0207 µM |  |  |
| UCGAAGAAGCAAGGAUAUCAAUAUUAGCAAAAUAUGACAUGAGGAUCACCCAUGUAAAUAUGGAGUGAGAAGGUGCAAUAAUUU |  |  | 0.274 µM | 0.149 µM |
| UCGACCAGCGCCAGUCGAACAUGAGGAUCACCCAUGUACUCCAGAAGGCCGCCCAAGUACGGAGUGGAGGAUAUGGAAGUUCUC |  |  | 0.0473 µM | 0.0263 µM |
| UCGAUCGUAUGAGGAUAUGGUACACAAAGUGUACCAGAAGGCAUGUCAAUAGACAUGAGGAUCACCCAUGUAUUAUCGAUCGAA |  |  | 0.361 µM | 0.0517 µM |
| UCGAUGCGAGGAUAUACUAAGGCAACUACUGCAGCUCAAAAACAUGAGGAUCACCCAUGUAGAAGGCGCAUAUA | 0.016 µM | 0.0154 µM |  |  |
| UCGCCAGGUACAGGAUAUGUGGAUCGGUCAAGUAACUCGCCGAACAUGAGGAUCACCCAUGUAUCACAGAAGGGUGCCUCAAAG |  |  | 0.223 µM | 0.0109 µM |
| UCGCGGGUGCAGAAGGGAUAGGCCUAUUUUCGUGGUGUCCAAACUUAACAUGAGGAUCACCCAUGUCAGGAUAUGCCCACGCGA | 0.0295 µM | 0.0527 µM |  |  |
| UCGCUGCGAGGAUAUACAUGAGGAUCACCCAUGUGCGGGUCCGGGUCUUUGUCCAUUAGUAGAAGGCGCAGUGA | 0.305 µM | 0.0827 µM |  |  |
| UCGCUGCGAGGAUAUACGUGCGCGCGCGCGCGCGCGCGCGUACAUGAGGAUCACCCAUGUAGAAGGCGCUCUGC | 0.0397 µM | 0.0366 µM |  |  |
| UCGCUGCGAGGAUAUACGUGCGCGCGCUCGCGUGCGCGCGUACAUGAGGAUCACCCAUGUAGAAGGCGCGCUGC | 0.0171 µM | 0.0183 µM |  |  |
| UCGGCGCGAGGAUAUACGUUUGCUUUUUUGUGUCGUUGCGUACAUGAGGAUCACCCAUGUAGAAGGCGCGCCGC | 0.0175 µM | 0.0836 µM |  |  |
| UCGGCGCGAGGAUAUGCGGUUGCUUGGUAGGGUCGGAGCGUACAUGAGGAUCACCCAUGUAGAAGGCGCGCCGC | 0.0188 µM | 0.025 µM |  |  |
| UCGGCGCGAGGAUAUGCGGUUGCUUGGUAGGGUCGUGGCGUACAUGAGGAUCACCCAUGUAGAAGGCGCGCCGC | 0.0196 µM | 0.0259 µM |  |  |
| UCUACAUAAAUUCAUCAAUACAGAAAGGAUAUGAAAUACAUGAGGAUCACCCAUGUUCAUGGGAAUUAGAAGGUUCAAUUAGCU | 0.22 µM | 0.137 µM |  |  |
| UCUACGCGAAUCAAGAUGGAUAGAACAUGAGGAUCACCCAUGUAGGAUAUGCUACACAAAGUGUAGCAGAAGGACAAGCGUAGA | 0.0251 µM | 0.0357 µM |  |  |
| UCUAUAAGAAAAUAGACGAAGUGGCCAGAAGGUGAAUGCCACAUGAGGAUCACCCAUGUUUCGAUCAAGGAUAUGGUUUCUCAC |  |  | 0.383 µM | 0.0991 µM |
| UCUCUGCGAGGAUAUACGUUUGCGCGCUUUCGUUUGCGCGUACAUGAGGAUCACCCAUGUAGAAGGCGCGUUUC | 0.0132 µM | 0.0141 µM |  |  |
| UCUGAGGUCACAGGAUAUCAUACGUCGGCACGUUGAGAAGGGUGACCGAGCUACAUGAGGAUCACCCAUGUGCUGUCGUAACAA |  |  | 0.0854 µM | 0.164 µM |

| Sequence | apparent Kd [1] | apparent Kd [2] | apparent Kd [3] | apparent Kd [4] |
| --- | --- | --- | --- | --- |
| UCUGCCGCCGUGAGGAUAUGCCCAAAAAAACGCGGGCAGAAGGCACAUGAGGAUCACCCAUGUCCCGCGGUUUU | 0.0195 µM | 0.0341 µM |  |  |
| UCUGGUCAAGGAUAUGCGUAAUGUGUUACGGCACGAGGUCUACAUGAGGAUCACCCAUGUAGAAGGUGAUCAGA | 0.018 µM | 0.0179 µM |  |  |
| UCUGUUCAAGGAUAUGCGUAAUGUGUUACGGCACGAGGUCUACAUGAGGAUCACCCAUGUAGAAGGUGAUCAGA | 0.0215 µM | 0.0222 µM |  |  |
| UCUUAAUUGAUCCUAUUUACCAACAUGAGGAUCACCCAUGUGCAGGAUAUGCUAAAGAUAGAUAAGCAGAAGGGCAUUUACCGC | 0.213 µM | 0.484 µM |  |  |
| UCUUACUGAGGAUAUACUUAGAUUUACAUGAGGAUCACCCAUGUUCCUCUAUGUAUAUAUGUAGAAGGCAGAAGUU | 0.0254 µM | 0.158 µM |  |  |
| UGAAAUCAUGUAGGAUAUGCAUGGCGAAGCUACGCAGAAGGACAUGAGGAUCACCCAUGUUCUAGCUACCGGAUACGGUGGCAA | 0.0231 µM | 0.116 µM |  |  |
| UGAAAUCAUGUAGGAUAUGCAUGGCGAAGCUACGCAGAAGGACAUGAGGAUCACCCAUGUUCUGGCUACCGAGUUCGGUGGCAA | 0.0221 µM | 0.105 µM |  |  |
| UGAACUAUGUAGAAGGCCCAUAUUUAUAUAUAGGGAGGAUAUACAUGAGGAUCACCCAUGUAUAGAGCAAGAGGACUUGUCAGU | 0.00634 µM | 0.00707 µM |  |  |
| UGAACUAUGUAGAAGGCCCUCAUGAAAAUGAAGGGAGGAUAUACAUGAGGAUCACCCAUGUGAAGAGCAAGAGGGUUUAACAGA | 0.149 µM | 0.172 µM |  |  |
| UGAACUUCAGAGAAGGUCGGAUGGCAACGGUCCGAAGGAUAUCUGGAAACAUGAGGAUCACCCAUGUAACCGGGUGGAUGUCCU | 0.035 µM | 0.113 µM |  |  |
| UGACACUUGAGGGUCUCCCUUGACAUGAGGAUCACCCAUGUGCAGGAUAUACGUGUGAUGGUAUAGUAGAAGGGCACUCUAUGU | 0.0277 µM | 0.0356 µM |  |  |
| UGACCCAUGACAUGAGAUGACAUGAGGAUCACCCAUGUUUACAAGGAUAUGUUGGUCAAAGGUCGGCAGAAGGUGUAAUGGGAU | 0.049 µM | 0.128 µM |  |  |
| UGACUAAAUGAAGGAUAUCUAAGCAUAAACCUGAGAGAAGGUCAUUUUUACAUGAGGAUCACCCAUGUUGUGAUUAAUGGGUCA | 0.0887 µM | 0.137 µM |  |  |
| UGACUGAUAUAGAAGGGUAUGUGGGAAUUACAUGAGGAUCACCCAUGUUUUAUAGGAUAUGUAUAUAGUUUUUAAUCAAGUUUA | 0.0482 µM | 0.0368 µM |  |  |
| UGAGCCUCGUGAGGAUAUACAUGAGGAUCACCCAUGUAAUAGGAUGAACGGUGGAAACACCGAAUGUAGAAGGCACGAGGCUCA | 0.0822 µM | 0.869 µM |  |  |
| UGAGCGACCACAGGAUAUACUUGAGAAGACCGAGUAGAAGGGUGGAAGAGCAUGCAGUGACAUGAGGAUCACCCAUGUGGUUGG |  |  | 0.097 µM | 0.0658 µM |
| UGAUACUAAGAGAAGGUUCAAACUACAUAUUGCAUACAUGAGGAUCACCCAUGUUGGUGAAUAAGAAAGGAUAUUUUACUAUAU | 0.0482 µM | 0.0382 µM |  |  |
| UGAUAGCACAGAGGAUAUGCGUAGUGUUAUCUCUACAUGAGGAUCACCCAUGUAGAAGGCUGUGCUAUCUAAGUCGGAAACGAU | 0.00619 µM | 0.00986 µM |  |  |
| UGAUAGGACAGAGGAUAUACCGAUAGGAGAUACUAUCGACUAGUCCUCACAUGAGGAUCACCCAUGUAGAAGGCUGUCCUAUCU | 0.0228 µM | 0.269 µM |  |  |
| UGAUAGGACAGAGGAUAUACGAAAGGCGAUCCAUACAUGAGGAUCACCCAUGUAGAAGGCUGUCCUAUCUAAGUCGGAAACGAC | 0.0849 µM | 0.0169 µM |  |  |
| UGAUAGGACAGAGGAUAUACGGAUAGGAUCUACUAUCUUCCUUAAAUAACAUGAGGAUCACCCAUGUAGAAGGCUGUCCUAUCU | 0.0182 µM | 0.0652 µM |  |  |
| UGAUAGGACAGAGGAUAUACGUAUAAAUAUCCUUACAUGAGGAUCACCCAUGUAGAAGGCUGUCCUAUCUAAGUCGGAAACGAC | 0.00596 µM | 0.0103 µM |  |  |
| UGAUAGGACAGAGGAUAUACGUGCUAGAGAUACUAGCAAAAUAUCCUCACAUGAGGAUCACCCAUGUAGAAGGCUGUCCUAUCU | 0.018 µM | 0.0833 µM |  |  |
| UGAUAGGACAGAGGAUAUGCCGAUAGGAUCUACUAUCGAAGAAUCCUCACAUGAGGAUCACCCAUGUAGAAGGCUGUCCUAUCC | 0.00868 µM | 0.0395 µM |  |  |
| UGAUAUGUAGUAGGAUAUCAGGUUACAUGAGGAUCACCCAUGUUAGAUUGGUGGAUAGAUGUUGAUGAGAAGGACUUUUGAGUU | 0.0796 µM | 0.101 µM |  |  |
| UGAUCUUACAUGAGGAUCACCCAUGUAGGCCAGUAACUAACCAGAAGGCACGUAGAGUAAAACAGUGAGGAUAUGGAUGACAUA |  |  | 0.0117 µM | 0.00632 µM |
| UGAUCUUGGGUCAGGAUAUGCUGGUAUUUUUGCCAGCAGAAGGGACAUGAGGAUCACCCAUGUUCUUGGUUUUU | 0.0117 µM | 0.0149 µM |  |  |

Reference: the EternaBench riboswitch data
